Source: PubChem BioAssay (several laboratories)
STAT3 act-1 – STAT3 signaling activation; U3A cells, IL-6 STAT3-luciferase reporter, luminescence; 100% = signal with IL-6 EC80 alone; activation (% of control), % at 5.6 µM; 0.91% of 190,000 active;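 active = activation above the screen-wide mean of compound activation plus 3 SD, cut at about 130% in these data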;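 also: 0% = background luminescence of wells with medium and substrate only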
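Test system: STAT3-luciferase reporter U3A cells; Detection: reporter luminescence signal; Times: 1 h compound pre-exposure, 6 h IL-6 stimulation, 37 °C; Benchmarks: IL-6-only high control; Also added: IL-6 stimulus at 33 ng/mL final.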
b-catenin transl – modulators of beta-catenin nuclear translocation; HeLa beta-catenin nuclear translocation, immunofluorescence imaging; nuclear translocation activity, % at 5 µM; 0.3% of 190,000 active; AID 1665;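 active = nuclear translocation activity above 50% at 5 µM, with a well cell count of 50 or more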;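 also: per-cell ratio of nuclear to cytoplasmic median beta-catenin stain intensity; plate controls were DMSO negative control for no effect and GSK-3 inhibitor IX positive control for full effect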
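Test system: human HeLa cells, endogenous beta-catenin. Times: 24 h compound exposure, 37°C. Measured by: beta-catenin immunofluorescence imaging with DAPI.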
MT stabilize HCS – microtubule stabilization, imaging screen. % tubulin-high responders, % at 10 µM. HeLa tubulin immunostaining HCS, 24 h; share of cells brighter than vehicle mean+2SD. 0.83% of 200,000 active. AID 2205;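 active = plate Z-score above 3 for both tubulin-high and condensed-nucleus cell shares, with cell loss under 80%, at 10 µM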;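 also: anti alpha tubulin signal scored within the nucleus-defined area of each cell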
STAT3 inh – STAT3 signaling inhibition; inhibition, % at 5.5 µM; U3A cells, IL-6 STAT3-luciferase reporter, luminescence; host cell line lacks STAT1; 0.89% of 190,000 active;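 active = inhibition above the mean inhibition across all screened compounds plus 3 SD, cut at about 44% in these data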;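 also: 0% = DMSO only wells and 100% = 100 µM nifuroxazide control wells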
STAT1 inh – inhibitors of IFN-gamma induced STAT1 signaling. inhibition, % at 5.5 µM. NIH 3T3 STAT1-luciferase reporter, luminescence. 0.35% of 200,000 active;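 active = inhibition above a set limit, the mean inhibition across all tested compounds plus 3 SD, cut at about 34% in these data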;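 also: 0% = IFN-gamma with DMSO and 100% = IFN-gamma with 300 µM nifuroxazide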
STAT3 act-2 – STAT3 activation, confirmation assay. U3A STAT3-luciferase reporter, IL-6 potentiation, luminescence; U3A cells lack STAT1; 100 means same as IL-6 alone. AID 1267. 64% of 1,200 active. potentiation (% of control), % at 5.7 µM. shares compounds with STAT3 act-1;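 active = percent activation of the STAT3 luciferase reporter above a set limit taken from the earlier primary screen, cut at about 130% in these data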;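 also: 0% = background signal of medium plus substrate and 100% = median of IL-6 with DMSO wells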
NFkB act 2 – activates NF-kappaB, counter-screen to STAT3 activators; shares compounds with STAT3 act-1; activation (% of control), % at 5.7 µM; human cells, NF-kappaB reporter activation; AID 1309; 11% of 1,200 active; in the data active = activation above about 120%;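 also: reporter induced by TNF-alpha stimulation; 100% = median of stimulated DMSO wells and 0% = no signal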
STAT1 act STAT3c – STAT1 activation in STAT3 activator counter-screen; 13% of 1,200 active; AID 1318; shares compounds with STAT3 act-1; NIH 3T3 STAT1-luciferase reporter, IFN-gamma, luminescence; activation (% of control), % at 5.7 µM;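 active = activation above the solvent-only control well mean plus 3 SD, set per screening run, cut at about 120% in these data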;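 also: 100% = IFN-gamma with DMSO median signal so 100% means no change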
Numbers without * were called inactive; i = inactive; · = no result shown. Shown are actives, neighbours in structure and some others; about 2.4% of the full set was active somewhere.

SMILES	STAT3 act-1	b-catenin transl	MT stabilize HCS	STAT3 inh	STAT1 inh	STAT3 act-2	NFkB act 2	STAT1 act STAT3c
CCN(CC)S(=O)(=O)c1cccc(NC(=O)CN(C)Cc2cccc(OC)c2)c1	·	0	·	·	·	·	·	·
COc1cnc(-c2ccccn2)nc1Sc1ccc(F)cc1	100	0	3	3	1	·	·	·
O=C(Cc1cccc2ccccc12)NCCOc1ccccc1F	102	-2	2	3	1	·	·	·
COc1cccc(-c2nc(NC(C)(C)C)c3ccccc3n2)c1O	143*	1	4	-46	5	129	106	103
COc1cccc(-c2nc(N3CC(C)CC(C)C3)c3ccccc3n2)c1O (stereo unspecified)	138*	-2	4	-37	4	131	106	98
O=C(Cn1c(C(F)(F)F)nc2ccccc21)OCC(=O)c1c[nH]c2ccccc12	138*	-2	10	-44	6	112	97	93
COc1ccc(NC(=O)C2CCC(CNS(=O)(=O)c3cccs3)CC2)cc1 (stereo unspecified)	92	-1	4	11	1	·	·	·
CCc1cccc(Nc2cc(C)nc3ncnn23)c1	103	-2	4	-4	-5	·	·	·
CCOc1ccccc1C1CC(c2cccs2)=NN1S(C)(=O)=O (stereo unspecified)	137*	2	5	-34	5	147*	103	87
C[n+]1c2n(c3ccccc31)N=C(c1ccc(Cl)cc1)CS2	128	-1	2	-22	24	·	·	·
S=C1NC2(CCCC2)Nc2ccccc21	143*	0	2	-48	10	144*	100	93
CCCn1c(NC(=O)c2ccccc2)nc2ccccc21	137*	-3	2	-33	-3	113	106	100
CC(=O)c1cn(CC(=O)NCc2ccco2)c2ccccc12	97	0	3	8	7	·	·	·
CCOC(=O)N1CCN(C(=O)CNC2CCCCCCC2)CC1	100	-1	2	0	7	·	·	·
Cc1cccc(C)c1Nc1nnc(SC/C(O)=C(\C#N)c2nc3ccccc3[nH]2)s1	143*	·	3	-55	10	152*	103	89
S=c1nc(-c2csc3c2CCCC3)[nH][nH]1	92	-1	7	16	0	·	·	·
CCN1CCN(C(=O)c2cc3c(-c4ccc(Cl)cc4)nn(C)c3s2)CC1	152*	2	1	-51	12	134*	97	91
CCCCc1ccc(NS(=O)(=O)c2cccs2)cc1	102	-2	3	1	0	·	·	·
Cn1c(SCC(=O)O)nnc1-c1cccc(NC(=O)c2cccc3ccccc23)c1	·	0	·	·	·	·	·	·
COc1ccc(Nc2nc(-c3ccc4c(c3)NC(=O)CO4)cs2)cc1	87	-2	4	22	-19	·	·	·
NC(=O)Cn1c(=O)n(Cc2ccco2)c(=O)c2c3c(sc21)CCCCC3	147*	·	3	-55	5	131	105	105
Oc1ccccc1-c1nc(N2CCN(Cc3ccccc3)CC2)c2ccccc2n1	146*	-3	4	-52	2	141*	104	101
COC(=O)c1cn(C(=O)OC)c2ccccc12	98	2	4	5	6	·	·	·
Cn1c(=O)c(C(=O)Nc2ccccn2)c(O)c2ccccc21	139*	4	5	-44	-23	178*	115	181*
COc1ccc(C2c3[nH]c4ccccc4c3CCN2CCCn2cccn2)c(C)c1C (stereo unspecified)	163*	0	3	-67	2	163*	101	95
SMILES	STAT3 act-1	b-catenin transl	MT stabilize HCS	STAT3 inh	STAT1 inh	STAT3 act-2	NFkB act 2	STAT1 act STAT3c
O=S(=O)(Nc1nc2ccccc2nc1N1CCc2ccccc2C1)c1ccc(Br)cc1	81	-2	3	25	-66	·	·	·
O=C1C(=Cc2cccs2)C(=O)c2ccccc21	102	·	3	-3	-5	·	·	·
CC1=C(CC(=O)c2ccccc2)C(=O)c2ccccc2C1=O	138*	·	2	-33	-19	143*	104	112
COc1ccc(NC(=O)c2nc(C)n(-c3ccc([N+](=O)[O-])cc3)n2)cc1	101	1	3	6	-8	·	·	·
CCOC(=O)c1cc2cc3ccccc3cc2[nH]1	114	3	4	-13	-41	·	·	·
O=[N+]([O-])c1ccc(N2CCN(C(=S)Nc3ccc(F)cc3F)CC2)cc1	85	3	2	25	22	·	·	·
CC(=O)n1cc(C2C(=O)CCCC2=O)c2ccccc21	140*	-1	4	-42	3	118	100	97
COC(=O)c1sccc1NC(=O)c1ccc(Cl)s1	143*	-1	4	-48	1	176*	121*	108
O=S(=O)(Nc1nc2ccccc2nc1N1CCc2ccccc2C1)c1ccc(Cl)cc1	136*	-2	4	-43	-23	130	110	118
Cc1ccc(C(=O)c2oc3ccccc3c2N)cc1	143*	-1	3	-50	-27	119	118	113
COC(=O)CCC(=O)NC(=S)Nc1sc(C)c(C)c1C(N)=O	139*	1	21*	-47	1	104	137*	106
Cc1cc(Nc2ccccc2)n(C(=O)c2ccc(Cl)cc2)n1	140*	-2	4	-46	-33	127	114	133*
CC(=O)Nc1ccccc1C(=O)C(=O)Nc1cccc(C(=O)N2CC(C)CC(C)C2)c1 (stereo unspecified)	91	-2	24	17	-1	·	·	·
COc1cc2nc(CN(C)Cc3ccc(OC)c(OC)c3OC)[nH]c(=O)c2cc1OC	107	3	2	-3	-5	·	·	·
Nc1cccc(C2=Nc3cccc4cccc(c34)N2)c1	147*	1	5	-63	1	157*	103	105
CCOc1ccc(N=C2SC(C(=O)Nc3ccccc3C#N)C(N)=C2C(=O)Nc2ccc(Cl)cc2)cc1 (stereo unspecified)	100	3	4	4	-9	·	·	·
CCOC(=O)Cc1nnc(NC(=O)C(CC)Sc2nnc3c4ccccc4n(C)c3n2)s1 (stereo unspecified)	137*	·	5	-39	12	158*	102	98
CC(C)n1c(C(=O)OCC(=O)NCc2ccc3c(c2)OCO3)cc2occc21	107	-2	2	-1	-1	·	·	·
CCC(C)NCC(=O)Nc1ccc(S(N)(=O)=O)cc1 (stereo unspecified)	103	0	·	-2	-13	·	·	·
CCOc1ncccc1C(=O)N1CCCSC1=Nc1ccc(C(C)=O)cc1	106	-5	2	-4	-2	·	·	·
